This is an account of results in ChEMBL document CHEMBL1156683, “Basic 3-hydroxypyridin-4-ones: potential antimalarial agents” (Eur J Med Chem, 2008).

Series [1] in a line: Dissociation constant, pKa corresponding to protonation of the 4-hydroxy group by potentiometric titration. The class given is physicochemical. The procedure, abridged: (§1)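 Ligand protonation constants from an automated titration system, potentiometric and spectrophotometric read-outs. Values optimized by non-linear least-squares regression, accuracy ±0.02 pH unit.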
A short description of series [2]: Dissociation constant, pKa corresponding to deprotonation of the basic substituent by potentiometric titration. The class given is physicochemical. The procedure, abridged:
as §1

Series [3] is described as follows: Dissociation constant, pKa corresponding to protonation of the 4-hydroxy group by spectrophotometric titration. The class given is physicochemical. The procedure, abridged: as §1
The nature of series [4]: Dissociation constant, pKa corresponding to deprotonation of the basic substituent by spectrophotometric titration. The class given is physicochemical. The procedure, abridged:
as §1

Series [5] can be described thus: Dissociation constant, pKa corresponding to dissociation of the 3-hydroxyl group by potentiometric titration. The class given is physicochemical. The procedure, abridged:
as §1

The test system of a further series is Plasmodium falciparum. As to the kind of experiment: Antimalarial activity against chloroquine-resistant Plasmodium falciparum TM267TR after 24 hrs by [3H]hypoxanthine. The class given is functional, organism-based. The procedure, abridged: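 Clone maintained in human red cells in RPMI 1640 with 10% human serum, 25 mM HEPES and 25 mM NaHCO₃. Cultures were sorbitol-synchronized, washed, then diluted with normal red cells to 1% hematocrit and 0.5% parasitemia. Incubated with serial dilutions of chelator. ³H-hypoxanthine pulse for a further 18 h, then harvested and counted by scintillation. IC₅₀ by non-linear regression of triplicate dose-response curves.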

Series [6] can be described thus: Dissociation constant, pKa corresponding to dissociation of the 3-hydroxyl group by spectrophotometric titration. The class given is physicochemical. The procedure, abridged:
as §1

Series [7] is described as follows: Partition coefficient, log P of the compound. The class given is physicochemical. As to conditions: octanol/water. The procedure, abridged:
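Calculated from the measured octanol/MOPS pH 7.4 distribution coefficient divided by the fraction of neutral species at pH 7.4, which is derived from the measured pKa values.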

The nature of series [8]: Octanol-MOPS buffer distribution coefficient, DC at pH 7.4. As to conditions: octanol/water. The class given is physicochemical. The procedure, abridged: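 Automated continuous-flow filter-probe method, 1-octanol versus 50 mM MOPS buffer pH 7.4, phases mutually presaturated. Compound dissolved in buffer to absorbance 0.5–1.5 units at a preselected wavelength; aqueous phase separated by hydrophilic cellulose filter and read by absorbance. n = 5.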

Series [9] has as its system Rattus norvegicus. As to the kind of experiment: Iron-clearing efficiency in po dosed [59Fe]ferritin-loaded Wistar rat assessed as iron mobilization. The class given is functional. The procedure, abridged:
(§2)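 Male Wistar rats, normal, fasted, 190–230 g. Hepatocytes labelled with ⁵⁹Fe by tail-vein [⁵⁹Fe]ferritin; chelator given orally 1 h later, controls received water. Individual metabolic cages collected urine and faeces; food allowed 1 h after dosing, water unrestricted. Killed 24 h after ferritin; liver and gastrointestinal tract with contents and faeces gamma counted.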

For series [10], the system named is Rattus norvegicus. As to the kind of experiment: Iron-clearing efficiency in po dosed [59Fe]ferritin-loaded Wistar rat assessed as iron removal. The class given is functional. The procedure, abridged:
as §2

The structures appear in SMILES notation.

As usually defined, the pKa is the pH at which an ionisable group is half protonated. A high value points to a group that holds its proton tightly. Broadly, the IC50 is the concentration that gives 50% inhibition. High values mean weaker potency, low ones greater potency. The term logP denotes the decadic logarithm of the partition coefficient of the neutral form, usually between octanol and water. A higher logP goes with higher lipophilicity.

Regarding `Cn1c(CO)cc(=O)c(O)c1CN1CCCCC1`, the pKa in series [1] came to 2.14; in series [2], 6.74; in series [3] it was 2.41; in [4], 6.67; in [5] it was 10.5; in series [6] it was 10.4. Inhibition in the series on Plasmodium falciparum was half-maximal at 29 µM (IC50). In series [7], this compound yielded a logP of 0.295. Besides, the D in series [8] was 1.636.

Regarding `Cc1c(O)c(=O)ccn1CCN1CCOCC1`, the pKa in [1] is 2.67; in series [2], 4.89; in series [3], 2.64; in series [4], 4.91; in series [5], 9.71; in series [6] it was 9.68. Moreover, in the series with Plasmodium falciparum, half-maximal inhibition (IC50) required 50 µM. In addition, in series [7], the logP was -0.909. The compound further showed a D in series [8] of 0.122.

Regarding `CCc1c(O)c(=O)ccn1CCN(C)C`, the pKa is 2.62 in [1]; 6.88 in [2]; 2.68 in series [3]; 7.16 in [4]; 9.66 in series [5]; 9.58 in series [6]. Moreover, the results for the Activity in the series with Rattus norvegicus [9] and in the series with Rattus norvegicus [10] were 20.3% and 16.4%, respectively. In the series with Plasmodium falciparum, the IC50 came to 85 µM. The compound also yielded a lipophilicity (logP) in series [7] of -0.114. Also, the D in [8] amounted to 0.538.

For `Cc1cc(=O)c(O)c(CN2CCCCC2)n1C`, the pKa amounted to 2.5 in series [1]; 7.07 in [2]; 2.73 in [3]; 6.98 in series [4]; 10.8 in [5]; 10.3 in series [6]. The compound further yielded an IC50 in the series on Plasmodium falciparum of 23 µM. The compound further yielded a log partition coefficient (logP) in series [7] of 0.559. The compound further yielded a D in series [8] of 2.536.

Consider `Cc1c(O)c(=O)ccn1CCCn1ccnc1`, for which the pKa came to 3.13 in [1]; 6.6 in series [2]; 3.08 in series [3]; 6.71 in series [4]; 9.92 in series [5]; 9.82 in series [6]. For the same compound, the Activity is 5.3% in the series with Rattus norvegicus [9] and 1.4% in the series on Rattus norvegicus [10]. In the series on Plasmodium falciparum, this compound returned a half-inhibitory concentration (IC50) of 85 µM. Further, the lipophilicity (logP) in series [7] is -0.392. In addition, the D in series [8] worked out at 0.344.

On to `CCn1ccc(=O)c(O)c1C(C)O` (stereo unspecified), for which the Activity is reported as 48.4% in the series with Rattus norvegicus [9] and 44.5% in the series with Rattus norvegicus [10]. In the series on Plasmodium falciparum, the IC50 amounted to 45 µM. Also, the logP in series [7] was -0.557. Further, in series [8], the D amounted to 0.266.

Regarding `Cc1c(O)c(=O)ccn1CCN(C)C`, the pKa in series [1] was 2.74; in [2], 7.05; in series [3] it was 2.86; in series [4], 7.02; in [5] it was 9.75; in [6] it was 9.58. For the same compound, the values for the Activity in the series with Rattus norvegicus [9] and with Rattus norvegicus [10] were 13% and 9.1%, respectively. The compound also registered an IC50 in the series with Plasmodium falciparum of 80 µM. Also, the logP in series [7] was -0.657. Further, the D in series [8] was 0.154.

As for `O=c1ccn(CCN2CCCCC2)c(CO)c1O`, the pKa in series [1] came out at 2.25; in series [2], 7.35; in [3] it was 2.2; in [4] it was 7.43; in series [5], 9.28; in series [6], 9.24. In addition, the Activity in the series on Rattus norvegicus [9] stood at 23.3%; with Rattus norvegicus [10], 19.4%. Inhibition in the series on Plasmodium falciparum was half-maximal at 10 µM (IC50). The same compound displayed a logP in series [7] of 0.019. In series [8], this compound showed a D of 0.501.

Take `Cc1cc(=O)c(O)c(CN2CCOCC2)n1C`: the pKa is 2.38 in [1]; 4.89 in [2]; 2.43 in series [3]; 4.82 in series [4]; 10.1 in [5]; 9.72 in [6]. Moreover, in the series with Plasmodium falciparum, the IC50 is 50 µM. Further, the log partition coefficient (logP) in [7] was -0.435. The compound also had a D in series [8] of 0.364.

Regarding `CCN(CC)CCn1ccc(=O)c(O)c1C`, the pKa in series [1] worked out at 2.63; in series [2], 7.53; in series [3], 2.66; in series [4], 7.5; in series [5], 9.65; in [6] it was 9.6. Besides, the Activity with Rattus norvegicus [9] is listed as 12.4%; in the series on Rattus norvegicus [10], 8.5%. In the series on Plasmodium falciparum, this compound displayed an IC50 of 50 µM. In addition, the logP in series [7] was 0.059. In [8], the D is given as 0.493.

On to `Cc1c(O)c(=O)ccn1CCN1CCCCC1`, for which the pKa stood at 2.77 in series [1]; 7.42 in series [2]; 2.88 in [3]; 7.47 in series [4]; 9.63 in series [5]; 9.71 in [6]. Further, the Activity with Rattus norvegicus [9] turned out to be 22.7%; in the series with Rattus norvegicus [10], 18.8%. Also, the concentration for half-maximal inhibition (IC50) in the series on Plasmodium falciparum worked out at 35 µM. This compound also returned a lipophilicity (logP) in [7] of 0.31. Further, in series [8], the D was determined as 0.96.

`Cn1cc(O)c(=O)cc1CN1CCCCC1`: the pKa in series [1] was 2.15; in series [2], 6.74; in series [3], 2.16; in series [4] it was 6.72; in series [5], 8.85; in series [6], 8.86. In the series with Plasmodium falciparum, half-maximal inhibition (IC50) was put at 31 µM. This compound yielded a log partition coefficient (logP) in series [7] of 0.64. In [8], this compound yielded a D of 3.493.

For `CCc1c(O)c(=O)ccn1CCCn1ccnc1`, the pKa in [1] was 3.09; in series [2] it was 6.55; in series [3] it was 3.15; in [4], 6.47; in series [5], 9.71; in series [6], 9.66. Besides, the Activity in the series on Rattus norvegicus [9] stood at 6.8%; in the series on Rattus norvegicus [10], 2.9%. The compound further came in with a concentration for half-maximal inhibition (IC50) in the series with Plasmodium falciparum of 65 µM. The lipophilicity (logP) in series [7] is -0.326. The D in series [8] is on record as 0.42.

Regarding `Cn1c(CO)cc(=O)c(O)c1CN1CCOCC1`, the pKa in series [1] turned out to be 1.98; in series [2], 5.1; in series [3], 2.14; in [4] it was 4.99; in series [5], 9.77; in [6], 9.75. In addition, the half-inhibitory concentration (IC50) in the series on Plasmodium falciparum is 35 µM. Moreover, the logP in series [7] is -0.765. Besides, the D in [8] is reported as 0.17.

For the compound `O=c1cc(CN2CCCCC2)n(CCN2CCCCC2)cc1O`, the pKa in series [1] is 1.16; in series [2], 7.58; in series [3] it was 2.04; in series [4] it was 7.6; in series [5], 8.83; in series [6] it was 8.95. This compound also had a concentration for half-maximal inhibition (IC50) in the series with Plasmodium falciparum of 21.5 µM. The compound also showed a log partition coefficient (logP) in series [7] of 1.84. In [8], the D is 26.11.

On to `CCc1c(O)c(=O)ccn1CCN1CCCCC1`, for which the pKa in [1] was found to be 2.73; in [2], 7.34; in [3], 2.74; in series [4], 7.38; in series [5], 9.67; in series [6], 9.7. The results for the Activity with Rattus norvegicus [9] and in the series on Rattus norvegicus [10] were 30.4% and 26.5%, respectively. Moreover, half-maximal inhibition in the series with Plasmodium falciparum (IC50) required 25 µM. The compound further displayed a logP in [7] of 0.946. This compound also returned a D in [8] of 4.591.

For the compound `Cc1c(O)c(=O)ccn1C` [DEFERIPRONE], the Activity is 13.4% with Rattus norvegicus [9] and 9.5% with Rattus norvegicus [10]. This compound displayed an IC50 in the series with Plasmodium falciparum of 67.5 µM. The D in [8] came to 0.17.

For the compound `CC(O)c1c(O)c(=O)ccn1CCN1CCCCC1` (stereo unspecified), the pKa in [1] was 2.17; in series [2], 7.37; in series [3] it was 2.14; in series [4] it was 7.35; in series [5], 8.7; in series [6] it was 8.73. Besides, the Activity stood at 23.1% in the series with Rattus norvegicus [9] and 19.2% with Rattus norvegicus [10]. In addition, the IC50 with Plasmodium falciparum was 8 µM. The lipophilicity (logP) in series [7] is 0.242. The D in series [8] worked out at 0.908.

On to `CCc1c(O)c(=O)ccn1CC`, for which the Activity in the series on Rattus norvegicus [9] turned out to be 58.3%; with Rattus norvegicus [10], 54.4%. This compound registered an IC50 in the series with Plasmodium falciparum of 55 µM. In [7], this compound returned a logP of 0.257. The D in series [8] came to 1.79.
